The values below come from ChEMBL document CHEMBL3792374, “Discovery of a ring-opened derivative of 3-n-butylphthalide bearing NO/H2S-donating moieties as a potential anti-ischemic stroke agent” (Eur J Med Chem, 2016).

SMILES strings stand for the structures. Active and inactive are the calls of the source. No cut-off for these calls is given here.

What is called IC50 is the midpoint of a concentration-inhibition curve. For orientation: inhibition means the share of the control response that was lost under treatment.

The nature of series [1]: Antiplatelet activity in rabbit platelet-rich plasma assessed as inhibition of ADP-induced platelet aggregation preincubated for 5 mins followed by addition of ADP measured within 5 mins by Borns turbidimetric method. Type of series: functional. The note with it: Oryctolagus cuniculus. The method in brief:
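Platelet-rich plasma from citrated rabbit carotid blood was preincubated in duplicate at 37 °C for 5 min with compound at 0.1, 0.2, 0.4, 0.8 or 1.6 mM. ADP-induced aggregation was then recorded turbidimetrically, as maximal light transmission within 5 min. Inhibition was calculated versus vehicle control, and IC50 values were derived. Mean ± SD, n = 6, ANOVA/Tukey.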

Series [2] in a line: Induction of nitric oxide release in potassium phosphate buffer at pH 7.4 at 0.1 mM after 60 mins by Griess assay. It counts as physicochemical. Conditions: pH 7.4, 1 h, 100 µM. In short, it runs like this:
(§1)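 Compound (0.1 mM) in PBS pH 7.4 containing 2% DMSO and 5.0 mM L-cysteine was held at 37 °C for 15–300 min. Samples were taken every 15 min up to 120 min, then every 30 min. Each sample was reacted with Griess reagent for 10 min at 37 °C and absorbance read at 540 nm. Nitrite was quantified from a nitrite standard curve. Means reported; intra-group variation <10%.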

Series [3] in a line: Induction of nitric oxide release in potassium phosphate buffer at pH 7.4 at 0.1 mM after 150 mins by Griess assay. Type of series: physicochemical. The note with it: pH 7.4, 2.5 h, 100 µM. In short, it runs like this:
as §1
Background: The Griess reaction detects nitrite, a stable product of nitric oxide.

Series [4] in a line: Induction of nitric oxide release in potassium phosphate buffer at pH 7.4 at 0.1 mM after 15 mins by Griess assay. It counts as physicochemical. The note with it: pH 7.4, 0.25 h, 100 µM. In short, it runs like this:
as §1

In series [5] the test system is Liver. The experiment in a line: Induction of hydrogen sulfide release in rat liver homogenate at 100 uM after 90 mins by microplate reader method (reference value: 1.03 to 1.21%). Type of series: functional, tissue-based. In short, it runs like this: (§2)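 Compound was incubated at 37 °C for 0–90 min with fresh rat liver homogenate. The reaction was stopped with 1% zinc acetate and 10% trichloroacetic acid. N,N-dimethyl-p-phenylenediamine sulfate in 7.2 M HCl and FeCl3 in 1.2 M HCl were added, and absorbance was read at 670 nm after 10 min. Values were calculated against an NaHS standard curve as cumulative % conversion to H2S, n = 6.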

Series [6] deals with Liver. In words: Induction of hydrogen sulfide release in rat liver homogenate at 100 uM after 30 mins by microplate reader method (reference value: 1.03 to 1.21%). It counts as functional, tissue-based. In short, it runs like this: as §2
The nature of series [7]: Induction of nitric oxide release in potassium phosphate buffer at pH 7.4 at 0.1 mM after 45 mins by Griess assay. Type of series: physicochemical. Conditions: pH 7.4, 0.75 h, 100 µM. In short, it runs like this: as §1
The nature of series [8]: Induction of nitric oxide release in potassium phosphate buffer at pH 7.4 at 0.1 mM after 120 mins by Griess assay. The note with it: pH 7.4, 2 h, 100 µM. Type of series: physicochemical. In short, it runs like this:
as §1

Series [9] can be described thus: Induction of nitric oxide release in potassium phosphate buffer at pH 7.4 at 0.1 mM after 180 mins by Griess assay. Type of series: physicochemical. The note with it: pH 7.4, 3 h, 100 µM. In short, it runs like this: as §1
Series [10] can be described thus: Induction of nitric oxide release in potassium phosphate buffer at pH 7.4 at 0.1 mM after 300 mins by Griess assay. It counts as physicochemical. Conditions: pH 7.4, 5 h, 100 µM. The method in brief: as §1
Series [11] in a line: Antiplatelet activity in rabbit platelet-rich plasma assessed as inhibition of ADP-induced platelet aggregation at 0.1 mM preincubated for 5 mins followed by addition of ADP measured within 5 mins by Borns turbidimetric method. It counts as functional. Conditions: Oryctolagus cuniculus. In short, it runs like this: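 Rabbit carotid blood was citrated (3.8%, 9:1). PRP was obtained at 500 g for 10 min and PPP at 3000 g for 10 min. PRP was preincubated in duplicate for 5 min at 37 °C with 0.1 mM compound, plus carboxy-PTIO or BSS where indicated. ADP was then added and maximal light transmission recorded within 5 min, within 3 h of blood collection. Inhibition % was calculated versus control. Mean ± SD of three independent experiments.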

The test system of series [12] is Liver. In words: Induction of hydrogen sulfide release in rat liver homogenate at 100 uM after 15 mins by microplate reader method (reference value: 1.03 to 1.21%). It counts as functional, tissue-based. The method in brief:
as §2

Series [13] is described as follows: Induction of nitric oxide release in potassium phosphate buffer at pH 7.4 at 0.1 mM after 75 mins by Griess assay. Type of series: physicochemical. Conditions: pH 7.4, 1.25 h, 100 µM. The method in brief:
as §1

Series [14] in a line: Induction of nitric oxide release in potassium phosphate buffer at pH 7.4 at 0.1 mM after 30 mins by Griess assay. It counts as physicochemical. The note with it: pH 7.4, 0.5 h, 100 µM. The method in brief: as §1
Series [15] deals with Liver. In words: Induction of hydrogen sulfide release in rat liver homogenate at 100 uM after 60 mins by microplate reader method (reference value: 1.03 to 1.21%). Type of series: functional, tissue-based. The method in brief:
as §2

Series [16] can be described thus: Induction of nitric oxide release in potassium phosphate buffer at pH 7.4 at 0.1 mM after 240 mins by Griess assay. It counts as physicochemical. Conditions: pH 7.4, 4 h, 100 µM. In short, it runs like this:
as §1

The nature of series [17]: Induction of nitric oxide release in potassium phosphate buffer at pH 7.4 at 0.1 mM after 105 mins by Griess assay. Type of series: physicochemical. The note with it: pH 7.4, 1.75 h, 100 µM. The method in brief: as §1
Series [18] is described as follows: Induction of nitric oxide release in potassium phosphate buffer at pH 7.4 at 0.1 mM after 90 mins by Griess assay. Type of series: physicochemical. The note with it: pH 7.4, 1.5 h, 100 µM. The method in brief: as §1
For series [19], the system named is Rattus norvegicus. In words: Antioxidant activity in Sprague-Dawley rat brain tissue model of transient middle cerebral artery occlusion stroke model assessed as increase in glutathione peroxidase levels per mg of protein at 80 mg/kg […] measured 24 hrs after reperfusion by DTNB assay relative to control. It counts as functional.
Series [20] has as its system Rattus norvegicus. In words: Neuroprotective activity in Sprague-Dawley rat model of transient middle cerebral artery occlusion stroke model assessed as neurological deficit at 80 mg/kg administered via oral gavage for 7 days after ischemia onset measured 24 hrs after middle cerebral artery occlusion by Longa's method. It counts as functional, organism-based. The note with it: in the assay text read “before ischemia onset” for “after ischemia onset”. The method in brief: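 Male SD rats (280–320 g) received daily gavage for 7 days, with 0.5% CMC-Na as vehicle. Two hours after the last dose they underwent 2 h MCAO with reperfusion under chloral hydrate anesthesia; core temperature was held at 37 °C. Neurological deficit was scored blinded by Longa's method 24 h after reperfusion, between 10 and 11 a.m. Kruskal–Wallis test followed by Mann–Whitney U test.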

Series [21] concerns Rattus norvegicus. In words: Antioxidant activity in Sprague-Dawley rat brain tissue model of transient middle cerebral artery occlusion stroke model assessed as increase in superoxide dismutase levels per mg of protein at 80 mg/kg […] measured 24 hrs after reperfusion by nitroblue tetrazolium assay relative to control. Type of series: functional.

As for `CCCCC(OC(=O)CN1CCN(CCCCOc2ccc(-c3cc(=S)ss3)cc2)CC1)c1ccccc1C(=O)Oc1ccc(/C=C/C(=O)OCCCCCCO[N+](=O)[O-])cc1OC` (racemic), the IC50 in [1] is 320 µM. Also, the Activity in series [2] was found to be 4 µM; in series [3], 5.3 µM; in [4], 1.17 µM; in the series with Liver [5] it was 1.35%; with Liver [6] it was 0.92%; in series [7] it was 3.26 µM. Further, the Activity was 5.09 µM in series [8]; 5.31 µM in series [9]; 5.38 µM in series [10]; 0.75% with Liver [12]; 4.36 µM in series [13]; 2.24 µM in series [14]. Besides, the Activity with Liver [15] came to 1.33%; in [16], 5.33 µM; in series [17] it was 4.98 µM; in series [18], 4.68 µM. Moreover, the inhibition at 100 µM in [11] was 19.7%.
Consider `CCCCC(OC(=O)CN1CCN(CCCCCCOc2ccc(-c3cc(=S)ss3)cc2)CC1)c1ccccc1C(=O)Oc1ccc(/C=C/C(=O)OCCCCCCO[N+](=O)[O-])cc1OC` (racemic), for which, in series [1], the IC50 worked out at 190 µM. Moreover, the Activity came to 7.88 µM in series [2]; 10.12 µM in series [3]; 3.01 µM in [4]; 3.32% with Liver [5]; 2.83% with Liver [6]; 6.09 µM in series [7]. Further, the Activity came out at 10.01 µM in series [8]; 10.14 µM in [9]; 10.22 µM in series [10]; 2.53% in the series with Liver [12]; 8.28 µM in series [13]; 5.45 µM in [14]. Moreover, the Activity stood at 3.3% with Liver [15], 10.18 µM in [16], 9.58 µM in [17] and 9.11 µM in [18]. Further, in series [11], the inhibition at 100 µM came out at 19.7%.
With `CCCCC1OC(=O)c2ccccc21` (stereo not drawn) [RAC-3-N-BUTYLPHTHALIDE], the IC50 in [1] was determined as 740 µM. Also, the inhibition at 100 µM in series [11] stood at 12.9%. The figures for the Activity with Rattus norvegicus [19] and in the series on Rattus norvegicus [21] were 63.55% and 24.36%, respectively. Besides, in the series on Rattus norvegicus [20], the result was inactive.
